Experimental data taken from publication PMC10127574 (ACS chemical biology, 2015).
Values after ≈ are worked out from the molar mass of the structure shown.

Columns and labels:
[1] = chemical stability in PBS; assay type: physicochemical
[2] = system: cysteines (proteome-wide); test: proteome-wide activity-based protein-profiling assay
[3] = solubility in assay buffer; assay type: physicochemical; conditions: aqueous buffer
[4] = target: T1, cysteine-free form of IDE (CF-IDE) (Homo sapiens, UniProt P14735, C819S, form not given); test: IDE activity assay with FRET1 using cysteine-free IDE; assay type: biochemical; conditions: read-out: ki CF-IDE
T1 sequence (P14735 42-1019 C819S): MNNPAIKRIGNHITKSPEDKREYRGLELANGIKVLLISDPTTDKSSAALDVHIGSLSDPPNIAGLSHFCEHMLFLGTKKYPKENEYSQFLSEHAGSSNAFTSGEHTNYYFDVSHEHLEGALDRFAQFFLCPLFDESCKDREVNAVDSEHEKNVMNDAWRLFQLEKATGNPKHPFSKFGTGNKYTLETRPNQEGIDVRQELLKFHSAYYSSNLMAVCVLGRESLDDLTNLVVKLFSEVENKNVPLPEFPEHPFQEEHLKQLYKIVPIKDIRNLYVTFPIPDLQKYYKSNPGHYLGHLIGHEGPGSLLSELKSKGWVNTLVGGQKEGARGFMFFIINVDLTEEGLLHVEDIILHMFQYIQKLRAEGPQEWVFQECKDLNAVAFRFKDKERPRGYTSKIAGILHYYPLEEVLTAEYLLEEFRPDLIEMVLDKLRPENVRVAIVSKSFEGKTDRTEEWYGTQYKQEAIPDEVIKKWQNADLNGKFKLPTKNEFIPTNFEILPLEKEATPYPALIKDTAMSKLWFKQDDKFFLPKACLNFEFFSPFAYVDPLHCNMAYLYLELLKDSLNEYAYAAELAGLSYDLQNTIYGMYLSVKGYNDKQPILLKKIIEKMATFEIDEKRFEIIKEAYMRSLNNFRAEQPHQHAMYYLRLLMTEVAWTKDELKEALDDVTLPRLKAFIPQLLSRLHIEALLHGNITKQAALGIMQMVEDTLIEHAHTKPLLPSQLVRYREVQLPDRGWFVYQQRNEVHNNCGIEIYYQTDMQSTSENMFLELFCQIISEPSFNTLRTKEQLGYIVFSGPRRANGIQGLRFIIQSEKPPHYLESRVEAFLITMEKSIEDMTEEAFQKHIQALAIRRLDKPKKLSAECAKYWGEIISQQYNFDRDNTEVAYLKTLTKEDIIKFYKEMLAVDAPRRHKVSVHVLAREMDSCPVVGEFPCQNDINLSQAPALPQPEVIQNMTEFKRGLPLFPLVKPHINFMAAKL

HEK-293 cells = test: luminescence-based HEK cell viability; parameters: species or system human; conditions: up to 100 μM
[5] = liver microsome stability, human; assay type: in vitro ADME; conditions: human liver microsomes
[6] = liver microsome stability, mouse; assay type: in vitro ADME; conditions: mouse liver microsomes
WT-IDE = target: T2, WT-IDE (Homo sapiens, UniProt P14735); test: kinetics of irreversible inhibition; assay type: biochemical
T2 sequence (P14735 1-1019): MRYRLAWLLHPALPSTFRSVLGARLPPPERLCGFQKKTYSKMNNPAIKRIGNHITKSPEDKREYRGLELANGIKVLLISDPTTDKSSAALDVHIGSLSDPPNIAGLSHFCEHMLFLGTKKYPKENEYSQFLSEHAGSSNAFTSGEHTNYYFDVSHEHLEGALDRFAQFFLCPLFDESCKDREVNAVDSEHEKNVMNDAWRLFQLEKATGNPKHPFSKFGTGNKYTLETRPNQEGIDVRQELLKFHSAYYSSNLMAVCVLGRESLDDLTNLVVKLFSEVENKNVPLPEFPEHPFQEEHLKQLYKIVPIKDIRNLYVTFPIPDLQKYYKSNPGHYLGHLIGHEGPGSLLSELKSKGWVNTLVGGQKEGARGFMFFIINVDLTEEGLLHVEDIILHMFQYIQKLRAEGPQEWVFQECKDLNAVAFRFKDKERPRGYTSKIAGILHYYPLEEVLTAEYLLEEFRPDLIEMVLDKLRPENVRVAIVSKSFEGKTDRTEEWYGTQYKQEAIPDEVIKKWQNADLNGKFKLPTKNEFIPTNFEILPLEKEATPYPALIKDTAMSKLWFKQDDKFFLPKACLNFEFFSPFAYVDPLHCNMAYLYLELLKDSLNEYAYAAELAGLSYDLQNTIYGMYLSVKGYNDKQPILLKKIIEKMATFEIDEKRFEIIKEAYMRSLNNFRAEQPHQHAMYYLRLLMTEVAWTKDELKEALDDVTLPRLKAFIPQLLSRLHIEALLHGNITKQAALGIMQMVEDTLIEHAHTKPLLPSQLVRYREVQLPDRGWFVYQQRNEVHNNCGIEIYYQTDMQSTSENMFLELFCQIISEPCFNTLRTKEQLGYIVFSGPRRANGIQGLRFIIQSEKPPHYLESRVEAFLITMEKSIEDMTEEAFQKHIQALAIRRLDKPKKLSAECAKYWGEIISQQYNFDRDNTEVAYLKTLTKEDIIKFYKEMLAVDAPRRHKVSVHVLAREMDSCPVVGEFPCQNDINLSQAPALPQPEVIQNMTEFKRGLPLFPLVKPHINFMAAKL
Summary of the method: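 Recombinant WT-IDE (2 nM) and FRET1 substrate (5 μM) were monitored continuously at 3-s intervals, starting immediately after adding inhibitor at several concentrations. Curve fits gave observed rate constants, which were plotted against inhibitor concentration. A hyperbolic fit gave kinhib and KM. LE was taken as ΔG/heavy atoms using KM; SEI as pKM/tPSA/100 Å2.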

Chemical stability in PBS [1]: >> 48 hr. | solubility [3]: 5.1 µM (≈ 2.45 µg/mL) | Ki [4]: 8.37 µM | Liver microsome stability, Human [5]: > 120 min | Liver microsome stability, Mouse [6]: 24 min | kinhib (WT-IDE; Table 3, n=5): 13.4 ± 2.7 (n=5) min^−1 | kinhib (WT-IDE; WT-IDE 2 nM, FRET1 5 μM, rate constant of irreversible step): 13.4 min⁻¹ | LE (ligand efficiency, ΔG/HA) (WT-IDE; calculated using KM value): 0.234 kcal mol^−1 HA^−1
SMILES: O=c1c2cc(F)ccc2sn1-c1cc(S(=O)(=O)N2CCOCC2)ccc1N1CCOCC1 [Compound 8, 5-fluoro-2-(2-morpholin-4-yl-5-morpholin-4-ylsulfonylphenyl)-1,2-benzothiazol-3-one]
reactivity with cysteines in proteome-wide activity-based protein profiling [2]: minimal reactivity | toxicity in cells (HEK-293 cells): no toxicity
